The record followed here is ChEMBL document CHEMBL3875200, “Bivalent SIRT1 inhibitors” (Bioorg Med Chem Lett, 2017).

SMILES strings stand for the structures. The source made the active and inactive calls. The calls are words filed in the database; no cut-off is given here.

Data set [1] deals with T1, NAD-dependent protein deacetylase sirtuin-1 (Homo sapiens, UniProt Q96EB6).
T1 sequence (Q96EB6 whole entry): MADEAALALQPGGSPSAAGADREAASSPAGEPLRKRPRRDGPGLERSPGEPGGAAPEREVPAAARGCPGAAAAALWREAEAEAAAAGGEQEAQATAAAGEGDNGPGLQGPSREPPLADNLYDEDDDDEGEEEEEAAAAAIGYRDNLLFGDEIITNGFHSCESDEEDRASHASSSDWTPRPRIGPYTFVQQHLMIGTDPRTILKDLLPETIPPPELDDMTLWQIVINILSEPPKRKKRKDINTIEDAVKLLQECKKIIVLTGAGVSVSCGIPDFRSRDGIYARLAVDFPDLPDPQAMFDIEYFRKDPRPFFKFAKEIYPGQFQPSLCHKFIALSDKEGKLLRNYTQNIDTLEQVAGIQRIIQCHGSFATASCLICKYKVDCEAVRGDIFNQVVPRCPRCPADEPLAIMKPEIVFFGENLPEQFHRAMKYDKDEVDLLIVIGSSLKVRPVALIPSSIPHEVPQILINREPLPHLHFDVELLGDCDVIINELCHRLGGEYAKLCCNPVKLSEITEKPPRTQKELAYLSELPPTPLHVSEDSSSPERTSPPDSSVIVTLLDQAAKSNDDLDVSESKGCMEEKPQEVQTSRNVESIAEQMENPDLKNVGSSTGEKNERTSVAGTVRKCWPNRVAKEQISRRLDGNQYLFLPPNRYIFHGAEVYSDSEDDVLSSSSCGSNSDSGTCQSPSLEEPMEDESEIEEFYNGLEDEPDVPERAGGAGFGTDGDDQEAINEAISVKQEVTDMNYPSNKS
Description: Inhibition of recombinant human His6/GST-tagged SIRT1 expressed in Escherichia coli assessed as reduction in H2N-HK-[Nepsilon-acetyl-lysine]-LM-COOH deacetylation measured after 10 mins in presence of beta-NAD+ by RP-HPLC assay.

In data set [2] the target is T2, NAD-dependent protein deacetylase sirtuin-1 (Homo sapiens) (UniProt Q96EB6).
T2 sequence (whole entry): T1 sequence (Q96EB6 whole entry)
Description: Reversible inhibition of recombinant human His6/GST-tagged SIRT1 expressed in Escherichia coli assessed as inhibition of H2N-HK-[epsilonN-acetyl-lysine]-LM-COOH deacetylation measured after 10 mins in presence of beta-NAD+ by Dixon plot analysis.

The target of data set [3] is T3, NAD-dependent protein deacetylase sirtuin-2 (Homo sapiens, UniProt Q8IXJ6).
T3 sequence (Q8IXJ6 whole entry): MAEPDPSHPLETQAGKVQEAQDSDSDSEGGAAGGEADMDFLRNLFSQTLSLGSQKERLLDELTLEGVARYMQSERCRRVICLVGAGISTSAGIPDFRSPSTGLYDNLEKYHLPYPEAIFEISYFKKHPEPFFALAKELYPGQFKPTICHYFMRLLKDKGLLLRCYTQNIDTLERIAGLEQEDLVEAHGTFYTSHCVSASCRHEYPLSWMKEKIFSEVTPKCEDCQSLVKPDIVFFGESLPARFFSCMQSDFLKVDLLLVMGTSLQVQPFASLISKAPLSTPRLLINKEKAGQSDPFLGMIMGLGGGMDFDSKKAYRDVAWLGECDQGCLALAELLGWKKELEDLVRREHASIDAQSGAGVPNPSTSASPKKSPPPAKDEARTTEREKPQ
Description: Inhibition of recombinant human His6-tagged SIRT2 (2 to 389 residues) expressed in Escherichia coli assessed as inhibition of H2N-HK-[epsilonN-acetyl-lysine]-LM-COOH deacetylation measured after 12 mins in presence of beta-NAD+ by RP-HPLC analysis.

Data set [4] deals with T4, NAD-dependent protein deacetylase sirtuin-3, mitochondrial (Homo sapiens, UniProt Q9NTG7).
T4 sequence (Q9NTG7 whole entry): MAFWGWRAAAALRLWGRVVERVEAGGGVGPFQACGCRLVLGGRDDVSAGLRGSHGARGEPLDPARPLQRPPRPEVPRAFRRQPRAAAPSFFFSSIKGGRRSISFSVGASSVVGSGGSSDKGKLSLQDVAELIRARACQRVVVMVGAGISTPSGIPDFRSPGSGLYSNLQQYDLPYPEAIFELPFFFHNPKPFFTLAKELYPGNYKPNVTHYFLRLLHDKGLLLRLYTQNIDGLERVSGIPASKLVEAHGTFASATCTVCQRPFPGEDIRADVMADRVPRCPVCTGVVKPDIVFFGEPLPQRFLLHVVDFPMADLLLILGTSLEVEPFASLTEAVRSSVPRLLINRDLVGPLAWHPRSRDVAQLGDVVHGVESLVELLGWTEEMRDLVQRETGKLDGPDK
Description: Inhibition of recombinant human His6-tagged SIRT3 (101 to 399 residues) expressed in Escherichia coli assessed as inhibition of H2N-HK-[epsilonN-acetyl-lysine]-LM-COOH deacetylation measured after 10 mins in presence of beta-NAD+ by reversed-phase C18 HPLC analysis.

The species entered for data set [5] is Homo sapiens. The experiment in a line: Selectivity ratio of IC50 for recombinant human His6/GST-tagged SIRT1 expressed in Escherichia coli to IC50 for recombinant human His6-tagged SIRT3 (101 to 399 residues) expressed in Escherichia coli.
The species entered for data set [6] is Homo sapiens. The experiment in a line: Selectivity ratio of IC50 for recombinant human His6/GST-tagged SIRT1 expressed in Escherichia coli to IC50 for recombinant human His6-tagged SIRT2 (2 to 389 residues) expressed in Escherichia coli.
Data set [7] has as its target T2, NAD-dependent protein deacetylase sirtuin-1 (Homo sapiens). The experiment in a line: Non-competitive inhibition of recombinant human His6/GST-tagged SIRT1 expressed in Escherichia coli assessed as deacetylation of H2N-HK-[epsilonN-acetyl-lysine]-LM-COOH at 4 to 8.5 uM measured after 10 mins in presence of varying beta-NAD+ and constant substrate concentration by Lineweaver-Burk plot analysis. Summed up:
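β-NAD⁺ was the varied co-substrate. An uncompetitive-intercept inhibition constant (Kii) and the apparent Km for β-NAD⁺ were derived from the kinetic data.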

The target is the same in data set [8]. The experiment in a line: Competitive inhibition of recombinant human His6/GST-tagged SIRT1 expressed in Escherichia coli assessed as deacetylation of H2N-HK-[epsilonN-acetyl-lysine]-LM-COOH at 4 to 8.5 uM measured after 10 mins in presence of constant beta-NAD+ and varying substrate concentration by Lineweaver-Burk plot analysis. An outline of the steps:
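Inhibitor tested against varied acetyl-lysine peptide substrate H2N-HK-(Nε-acetyl-lysine)-LM-COOH. A competitive inhibition constant (Kis) and the apparent Km for this peptide were derived from the kinetic data.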

The nature of data set [9]: Aqueous solubility of the compound. It counts as physicochemical. Particulars: buffer.

For orientation: IC50 means the point on the concentration scale where inhibition reaches its midpoint. Take `CC(=O)NCCCC[C@H](NC(=O)[C@H](CCCCNC(=O)CCCCCCSc1nc2ccccc2s1)NC(=O)[C@H](CCCCNC(C)=O)NC(C)=O)C(N)=O`: the IC50 in [1] amounted to 30 µM. As to `CC(=O)NCCCC[C@H](NC(=O)[C@H](CCCCNC(=O)CCCCCSc1ccc2ccccc2c1)NC(=O)[C@H](CCCCNC(C)=O)NC(C)=O)C(N)=O`, the IC50 in data set [1] was found to be 14.6 µM.

Turning to `CC(=O)NCCCC[C@H](NC(=O)[C@H](CCCCNC(=O)CCCCCSc1ncc(-c2ccccc2)s1)NC(=O)[C@H](CCCCNC(C)=O)NC(C)=O)C(N)=O`, the IC50 in data set [1] turned out to be 15.4 µM. Regarding `CC(=O)NCCCC[C@H](NC(=O)[C@H](CCCCNC(=O)CCCSc1nc2ccccc2s1)NC(=O)[C@H](CCCCNC(C)=O)NC(C)=O)C(N)=O`, the IC50 in [1] was 27 µM. On the same count and under the same terms, in the case of `CC(=O)NCCCC[C@H](NC(=O)[C@H](CCCCNC(=O)CSCc1ccccc1)NC(=O)[C@H](CCCCNC(C)=O)NC(C)=O)C(N)=O` it was 171 µM; in that of `CC(=O)NCCCC[C@H](NC(=O)[C@H](CCCCNC(=O)CCCCCSc1nc2ccccc2o1)NC(=O)[C@H](CCCCNC(C)=O)NC(C)=O)C(N)=O`, 133 µM. Regarding `CC(=O)NCCCC[C@H](NC(=O)[C@H](CCCCNC(=O)CI)NC(=O)[C@H](CCCCNC(C)=O)NC(C)=O)C(N)=O`, in [2], the inhibition result is “Active”. In addition, the figures for the IC50 in [3] and in [1] were 22.2 µM and 39.3 µM, respectively. As to `CC(=O)NCCCC[C@H](NC(=O)[C@H](CCCCNC(=O)CNC(=O)CI)NC(=O)[C@H](CCCCNC(C)=O)NC(C)=O)C(N)=O`, the inhibition result in data set [2] was “Active”. In addition, the IC50 in data set [1] was above 200 µM. `CC(=O)NCCCC[C@H](NC(=O)[C@H](CCCCNC(=O)CSc1nc2ccccc2s1)NC(=O)[C@H](CCCCNC(C)=O)NC(C)=O)C(N)=O`: in [1], the IC50 came out at 77.5 µM.

Turning to `CC(=O)NCCCC[C@H](NC(=O)[C@H](CCCCNC(=O)CNC(=O)CNC(=O)CSc1nc2ccccc2s1)NC(=O)[C@H](CCCCNC(C)=O)NC(C)=O)C(N)=O`, in [1], the IC50 was determined as 116 µM.

Turning to `CC(=O)NCCCC[C@H](NC(=O)[C@H](CCCCNC(=O)CCCCCCCSc1nc2c(N)ncnc2[nH]1)NC(=O)[C@H](CCCCNC(C)=O)NC(C)=O)C(N)=O`, in [1], the IC50 came to 45.8 µM. On to `CC(=O)NCCCC[C@H](NC(=O)[C@H](CCCCNC(=O)CCCCCSc1nc2c(N)ncnc2[nH]1)NC(=O)[C@H](CCCCNC(C)=O)NC(C)=O)C(N)=O`, for which, in data set [1], the IC50 is above 900 µM. Consider `CC(=O)NCCCC[C@H](NC(=O)[C@H](CCCCNC(=O)CCCCCSc1nc2ccccc2[nH]1)NC(=O)[C@H](CCCCNC(C)=O)NC(C)=O)C(N)=O`, for which the IC50 in data set [1] is 187 µM. Take `CC(=O)NCCCC[C@H](NC(=O)[C@H](CCCCNC(=O)CCCCCSc1nc2ccccc2s1)NC(=O)[C@H](CCCCNC(C)=O)NC(C)=O)C(N)=O`: the IC50 is above 1000 µM in [4], above 200 µM in data set [3] and 12.4 µM in [1]. Also, the Ratio IC50 in the data set filed under Homo sapiens [5] was above 81; in the data set filed under Homo sapiens [6], above 16. For the same compound, the inhibition result in data set [7] and in data set [8] was “Active” in each case.

For `CC(=O)NCCCC[C@H](NC(=O)[C@H](CCCCNC(=O)CCCCCSc1cccc2ccccc12)NC(=O)[C@H](CCCCNC(C)=O)NC(C)=O)C(N)=O`, the IC50 in [1] turned out to be 14.6 µM. In the case of `CC(=O)NCCCC[C@H](NC(=O)[C@H](CCCCNC(=O)CSc1ncc(-c2ccccc2)s1)NC(=O)[C@H](CCCCNC(C)=O)NC(C)=O)C(N)=O`, the IC50 in data set [1] was 18 µM. As for `CC(=O)NCCCC[C@H](NC(=O)[C@H](CCCCNC(=O)CSc1nnc(/C=C/c2ccccc2)[nH]1)NC(=O)[C@H](CCCCNC(C)=O)NC(C)=O)C(N)=O`, the IC50 in data set [1] is 150 µM. Turning to `CC(=O)NCCCC[C@H](NC(=O)[C@H](CCCCNC(=O)CCCCCSCc1ccccc1)NC(=O)[C@H](CCCCNC(C)=O)NC(C)=O)C(N)=O`, in data set [1], the IC50 came to 57.7 µM. On to `CC(=O)NCCCC[C@H](NC(=O)[C@H](CCCCNC(=O)CCCCCCCSc1nc2ccccc2s1)NC(=O)[C@H](CCCCNC(C)=O)NC(C)=O)C(N)=O`, for which the solubility entry in data set [9] was “Insoluble”. For the same compound, the IC50 in data set [1] stood at 5.3 µM.
